Reference: ChEMBL document CHEMBL3779787, “Amorfrutin C Induces Apoptosis and Inhibits Proliferation in Colon Cancer Cells through Targeting Mitochondria” (J Nat Prod, 2016)
The source made the active and inactive calls. The rule behind the calls is not given here.

How the values were obtained:
[1] = system: HT-29; assay: Induction of ROS generation in human HT-29 cells at 30 uM by CM-H2DCFDA staining-based fluorescence assay in presence of alpha-tocopherol; format: functional, cell-based
Method in brief: (§1)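 HT-29 (15 000 cells/well) loaded with 50 μM CM-H2DCFDA in PBS for 30 min at 37 °C, washed, then 60 min in phenol red-free DMEM/F-12. 30 μM compound added alone or with NAC 1 mM, GSH 2.5 mM, D3T 25 μM, α-tocopherol 50 μM or ascorbic acid 500 μM. Fluorescence 485/530 nm read kinetically at 37 °C for 22 h; area under curve; means ± SEM, n = 7.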

[2] = system: HT-29; assay: Antiproliferative activity against human HT-29 cells assessed as cellular DNA content after 72 hrs by CyQUANT NF fluorescence assay in presence of irinotecan; format: functional, cell-based
Method in brief: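 HT-29 exposed 72 h to concentration series of mixtures at ratios 7:0 through 0:7 with the partner drug. Relative cell number from DNA-content fluorescence. IC70 = concentration giving 70% inhibition of total cells (means ± SD, n = 4); isobolograms by Loewe additivity, CI(M) = IC70(Mx)/IC70(x) + IC70(My)/IC70(y).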

[3] = system: HT-29; assay: Induction of apoptosis in human HT-29 cells assessed as mitochondrial membrane depolarization at 30 uM by JC-1 dye-based fluorescence assay in presence of cyclosporinA; format: functional, cell-based
[4] = system: HT-29; assay: Antiproliferative activity against human HT-29 cells assessed as cellular DNA content at 20 uM after 48 hrs by CyQUANT NF fluorescence assay in presence of alpha-tocopherol; format: functional, cell-based
Method in brief: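 HT-29 given concentration series of test compound with or without antioxidant (NAC 1 mM, GSH 2.5 mM, D3T 25 μM, α-tocopherol 50 μM, ascorbic acid 500 μM) for 48 h. Relative cell number from DNA-binding fluorescent dye; means ± SD, n = 4.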

[5] = system: HT-29; assay: Induction of apoptosis in human HT-29 cells assessed as increase in caspase 9 activity at 30 uM after 2 hrs by luminescent assay relative to control; format: functional
Method in brief: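 HT-29 cells exposed to compound 2 h; effector/initiator caspase enzymatic activity measured by luminescent assays, normalized to control treatment; means ± SEM, n = 4.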

[6] = system: HT-29; assay: Induction of ROS generation in human HT-29 cells at 30 uM by CM-H2DCFDA staining-based fluorescence assay in presence of 3H-1,2-dithiole-3-thione; format: functional, cell-based; method in brief: as §1
[7] = system: HT-29; assay: Induction of apoptosis in human HT-29 cells assessed as permanent opening of mitochondrial permeability transition pore at 30 uM after 30 mins calcein/CoCl2 staining-based fluorescence assay; format: functional, cell-based
Method in brief: (§2)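 Trypsinized HT-29 (10^6 cells/mL) in HBSS/Ca with 10 nM calcein and 400 μM CoCl2. Pretreated 60 min at 37 °C with 2 μM cyclosporin A or vehicle, then test compound for 30 min at 37 °C. Washed; mitochondrial calcein fluorescence by flow cytometry; means ± SEM, n = 6.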

[8] = system: HT-29; assay: Increase in extracellular acidification rate in human HT-29 cells at 2 uM measured for 20 to 150 mins by time-resolved fluorescence assay; format: functional
Method in brief: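 HT-29 seeded 80 000 cells/well, held overnight at 37 °C without CO2. Low-buffering medium (1 mM PBS pH 7.4, 20 mM glucose, salts) with pH-sensitive lifetime probe, unsealed wells. Time-resolved fluorescence at 37 °C for 200 min, lifetime converted to pH. Acidification rate (H+ change/min) taken over 20–150 min; means ± SEM, n = 8.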

[9] = system: HT-29; assay: Induction of apoptosis in human HT-29 cells assessed as opening of mitochondrial permeability transition pore at 30 uM after 30 mins calcein/CoCl2 staining-based fluorescence assay in presence of cyclosporinA; format: functional, cell-based; method in brief: as §2
[10] = system: HT-29; assay: Induction of apoptosis in human HT-29 cells at 30 uM after 24 hrs by annexin V-FLUOS/propidium iodide staining-based flow cytometry in presence of cyclosporine A; format: functional, cell-based
Method in brief: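 For 24 h, HT-29 cells were exposed to 30 μM compound with or without cyclosporin A (2 μM). Apoptosis and necrosis were scored by annexin V-FLUOS/propidium iodide flow cytometry. Means ± SEM, n = 3.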

[11] = system: HT-29; assay: Induction of ROS generation in human HT-29 cells at 30 uM by CM-H2DCFDA staining-based fluorescence assay in presence of N-acetylcysteine; format: functional, cell-based; method in brief: as §1
[12] = system: HT-29; assay: Induction of apoptosis in human HT-29 cells assessed as increase in cleaved caspase 3 at 30 uM after 6 hrs by DAPI staining-based fluorescence microscopy; format: functional, cell-based
Method in brief: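 HT-29 on coverslips treated 30 μM for 6 h, fixed in 4% formaldehyde, permeabilized with 0.3% Triton X-100, blocked in goat serum. Anti-cleaved caspase 3 (1:200) overnight at 4 °C, then Alexa Fluor 488 secondary (1:1000) 1 h. DAPI counterstain; imaged by fluorescence microscopy.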

[13] = system: HT-29; assay: Downregulation of CDK2 expression in human HT-29 cells at 10 uM after 48 hrs by immunoblotting method; format: functional, cell-based
Method in brief: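 HT-29 exposed to 10 μM for 48 h; whole-cell lysates immunoblotted for the indicated proteins (total and cleaved PARP for the apoptosis line).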

[14] = system: HT-29; assay: Antiproliferative activity against human HT-29 cells assessed as cellular DNA content at 20 uM after 48 hrs by CyQUANT NF fluorescence assay in presence of PPAR siRNA; format: functional, cell-based
Method in brief: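 HT-29 reverse-transfected with equimolar siRNA pool against PPARα, β/δ, γ (10 nM each) or 30 nM nonspecific siRNA, seeded 850 cells/well. After 48 h, 20 μM compound added for a further 48 h. Relative cell number from DNA content; means ± SD, n = 8.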

[15] = system: T84; assay: Antiproliferative activity against human T84 cells assessed as cellular DNA content after 96 hrs by CyQUANT NF fluorescence assay; format: functional, cell-based; conditions: T84, 96 h
Method in brief: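 Cells seeded at 750 (HT-29), 250 (PC-3) or 900 (T84, MCF7) cells/well, treated next day with concentration series for 72 h (HT-29, PC-3) or 96 h (T84, MCF7). Relative cell number from cellular DNA content by fluorescent DNA-binding dye. Variable-slope fit; efficiency = maximal inhibition (100% − Bottom) vs untreated; IC50 relative to the compound's own maximal efficiency.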

[16] = target: T1, Peroxisome proliferator-activated receptor delta (Homo sapiens, UniProt Q03181); assay: Competitive binding affinity to PPARbeta/delta (unknown origin) by TR-FRET assay
T1 sequence (Q03181 whole entry): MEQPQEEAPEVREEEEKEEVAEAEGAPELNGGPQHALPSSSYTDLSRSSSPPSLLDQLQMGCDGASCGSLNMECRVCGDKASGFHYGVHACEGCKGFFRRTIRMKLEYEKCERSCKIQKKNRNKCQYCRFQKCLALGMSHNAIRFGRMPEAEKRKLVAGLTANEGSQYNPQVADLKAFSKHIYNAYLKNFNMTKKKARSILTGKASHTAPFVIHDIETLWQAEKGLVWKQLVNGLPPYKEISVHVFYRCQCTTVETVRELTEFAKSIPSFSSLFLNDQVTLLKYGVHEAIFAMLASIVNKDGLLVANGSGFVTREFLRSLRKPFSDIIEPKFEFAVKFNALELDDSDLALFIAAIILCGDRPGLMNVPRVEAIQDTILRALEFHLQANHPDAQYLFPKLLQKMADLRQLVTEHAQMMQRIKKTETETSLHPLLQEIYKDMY

COc1c(CC=C(C)C)c(O)c(C(=O)O)c(CCc2ccccc2)c1CC=C(C)C was tested, and the Activity [1] was “inactive”, the Activity [2] was “Active” and the Activity [3] was “Active”. For the same molecule, the Activity [4] was “Active”, the “fold change (FC)” value [5] was 3 and the Activity [6] was “inactive”. For the same molecule, the Activity [7] was “Active”, the Activity [8] was 1.5 ×10⁻⁹ /min and the Activity [9] was “inactive”. For the same molecule, the Activity [10] was “Active”, the Activity [11] was “inactive” and the Activity [12] was “Active”. For the same molecule, the Activity [13] was “Active”, the Activity [14] was “Active” and the IC50 [15] was 11 µM. It also gave a Ki [16] of 5.2 µM.
